Bioassay records deposited in PubChem by several laboratories.
Compounds with a hit are over-represented: about 4.9% of the library has one in this group of screens.
STAT3 blocker = reduces IL-6 driven STAT3 reporter signal | AID 862 | 190,000 tested, 0.89% active | inhibition, % at 5.5 µM | U3A cells, IL-6 STAT3-luciferase reporter, luminescence; host cell line lacks STAT1;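 active = inhibition above the mean inhibition across all screened compounds plus 3 SD, cut at about 44% in these data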;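 also: 0% = DMSO only wells and 100% = 100 µM nifuroxazide control wells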
STAT1 inh = inhibitors of IFN-gamma induced STAT1 signaling; NIH 3T3 STAT1-luciferase reporter, luminescence; inhibition, % at 5.5 µM; 200,000 tested, 0.35% active;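 active = inhibition above a set limit, the mean inhibition across all tested compounds plus 3 SD, cut at about 34% in these data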;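 also: 0% = IFN-gamma with DMSO and 100% = IFN-gamma with 300 µM nifuroxazide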
STAT3 activator = activators of IL-6 induced STAT3 signaling; U3A cells, IL-6 STAT3-luciferase reporter, luminescence; 100% = signal with IL-6 EC80 alone; activation (% of control), % at 5.6 µM; 190,000 tested, 0.91% active; AID 871;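 active = activation above the screen-wide mean of compound activation plus 3 SD, cut at about 130% in these data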;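 also: 0% = background luminescence of wells with medium and substrate only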
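system = STAT3-luciferase reporter U3A cells | reagent = IL-6 stimulus at 33 ng/mL final | timing = 1 h compound pre-exposure, 6 h IL-6 stimulation, 37 °C | measured by = luminescence | evaluation = % activation versus median of IL-6-stimulated wells | control set = IL-6-only wells as 100% reference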
APP 5'UTR act = APP 5'UTR luciferase reporter activation; SH-SY5Y APP 5'UTR luciferase reporter, luminescence; zero percent = DMSO vehicle wells; activation, % at 2 µM; 190,000 tested, 1% active;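 active = activation above a set limit, based on mean plus 3 SD of controls, cut at about 140% in these data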
NF-kB neuron act = NF-kB expression increase, human neuronal cells; AID 1239; 190,000 tested, 1.6% active; NF-kB reporter expression; active compounds read high; fold change at 12.5 µM; in the data active = fold change above about 3.3
STAT1 act = activators of IFN-gamma induced STAT1 signaling | 200,000 tested, 2.6% active | NIH 3T3 STAT1-luciferase reporter, luminescence; 100% = IFN-gamma alone, no compound | activation (% of control), % at 5.5 µM | AID 932;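 active = activation above the screen-wide mean activation plus 3 SD, cut at about 130% in these data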;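 also: raw ratio to IFN-gamma control signal so 100% means no change and 0% no light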
STAT1 act conf = STAT1 activation, confirmation assay | shares compounds with STAT1 act | NIH 3T3 STAT1-luciferase reporter, IFN-gamma potentiation, luminescence; 100% = IFN-gamma EC80 alone, no compound | activation (% of control), % at 5.7 µM | 1,200 tested, 97% active | AID 1262;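 active = activation above a set limit carried over from the earlier primary STAT1 screen, cut at about 140% in these data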;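 also: simple ratio to median IFN-gamma plus DMSO wells so 0% means no light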
NFkB act STAT1ct = counter-screen for STAT1 activators: NF-kappaB activation; activation (% of control), % at 5.7 µM; HEK293T NF-kB luciferase reporter, TNF-alpha stimulated, luminescence; 100% = TNF-alpha with vehicle only; 1,200 tested, 43% active; AID 1306; shares compounds with STAT1 act;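 active = activation above the mean of solvent-only control wells plus 3 SD, set per campaign, cut at about 130% in these data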;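 also: TNF-alpha given at a submaximal dose yielding about 80% of full reporter signal; values are well signal over median control so 100% means no change and 0% no light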
STAT3 act STAT1c = counter-screen for STAT1 activators: human STAT3 activation; 1,200 tested, 46% active; U3A cells STAT3-luciferase reporter, IL-6, luminescence; cells lack STAT1; 100 = IL-6 alone, no compound effect; activation (% of control), % at 5.7 µM; shares compounds with STAT1 act; AID 1316;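 active = activation above the solvent-only control well mean plus 3 SD, set per plate batch, cut at about 110% in these data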;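 also: 0% = no luminescence and 100% = median IL-6 plus DMSO wells; higher means more STAT3 reporter activation so hits are non-selective activators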
The depositor's hits bear a star; / = not tested or not shown.

SMILES | STAT3 blocker | STAT1 inh | STAT3 activator | APP 5'UTR act | NF-kB neuron act | STAT1 act | STAT1 act conf | NFkB act STAT1ct | STAT3 act STAT1c
Cc1cc(C(=O)CN2C(=O)NC(CC(C)C)C2=O)c(C)n1-c1ccccc1F (centres undefined) | -35.7 | -58.2 | 131.1 | 69.8 | 2.25 | 152.8* | 183.2* | 135.0* | 130.8*
COc1ccc(NS(=O)(=O)c2cccc(-c3n[nH]c(=S)n3Cc3ccccc3)c2)cc1 | 0.4 | 8.2 | 104.0 | 8.5 | 1.25 | 93.8 | / | / | /
O=C(Nc1ccc2c(c1)CCC2)c1ccc(F)cc1 | 32.1 | -81.0 | 70.8 | 196.6* | 8.48* | 173.7* | 232.8* | 114.1 | 86.8
Cc1cccc(S(=O)(=O)c2c(N)n(-c3ccccc3)c3nc4ccccc4nc23)c1 | -1.9 | -2.2 | 104.8 | 7.1 | 0.94 | 102.0 | / | / | /
O=C(Nc1cccn2ncnc12)c1ccc(Cl)cc1 | 29.0 | -6.6 | 80.6 | -4.7 | 1.46 | 106.1 | / | / | /
Cc1ccc(C(=O)C[n+]2ccc(-c3nnc4n3CCC4)cc2)cc1 | 6.1 | -12.7 | 91.6 | 2.6 | 1.19 | 111.6 | / | / | /
CC(C)=CC(=O)Nc1nnc(-c2ccccc2)s1 | 9.7 | -69.0 | 100.4 | 9.5 | 3.2 | 162.1* | 195.8* | 135.1* | 104.3
Cc1cc(C(=O)CN2C(=O)NC3(CCCCC3C)C2=O)c(C)n1Cc1cccs1 (centres undefined) | -20.0 | -61.4 | 114.0 | 77.4 | 1.35 | 154.7* | 175.2* | 133.0 | 124.6*
CC(=O)Nc1ccc(-c2csc(Nc3ncccn3)n2)cc1 | 6.6 | -60.8 | 98.9 | 140.8* | 1.37 | 154.9* | 168.1* | 129.5 | 111.4*
O=C(N=Nc1c(O)[nH]c2ccccc12)c1ccco1 | -10.8 | -58.2 | 109.4 | 141.8* | 2.88 | 155.3* | 179.2* | 126.9 | 126.3*
O/N=C/c1ccc(OCc2ccccc2F)c(Cl)c1 | 12.4 | -60.8 | 90.7 | 134.6 | 1.19 | 156.0* | 202.2* | 130.1 | 127.3*
O=C(N/N=C/c1ccccc1F)c1csc2c1CCCC2 | 37.5 | -62.2 | 71.4 | 33.2 | 4.04* | 156.9* | 217.3* | 120.3 | 105.4
CCSc1nnc(NC(=O)CSc2nnc(C)c(=O)n2N)s1 | 3.3 | -1.9 | 102.1 | 11.0 | 1.33 | 99.7 | / | / | /
CCOC(=O)/C=C/COc1ccccc1[N+](=O)[O-] | -3.9 | -58.4 | 106.6 | 40.1 | 2.12 | 153.9* | 145.9* | 119.5 | 100.2
COc1ccc(Cn2c(C3CC3)nc3ccc(NC(=O)C4CC4)cc3c2=O)cc1 | -5.4 | -119.2 | 110.2 | 173.1* | 8.4* | 209.0* | 294.0* | 144.1* | 124.3*
O=C(Nc1nc2ccc(S(=O)(=O)N3CCCC3)cc2s1)c1cccs1 | -5.4 | -14.3 | 107.3 | 18.2 | 1.35 | 113.1 | / | / | /
CCc1ccc(CNC(=O)C(=O)NCC2CCCO2)cc1 (centres undefined) | 7.2 | 2.7 | 95.9 | 14.2 | 1.62 | 95.8 | / | / | /
COc1cc(OC)c(NC(=O)c2ccco2)cc1Cl | 8.1 | -19.9 | 95.9 | 12.5 | 0.86 | 118.3 | / | / | /
CC(/C=N/Nc1nc(C)cc(=O)[nH]1)=C\c1ccccc1 | 21.9 | -9.0 | 87.7 | 11.6 | 1.25 | 108.7 | / | / | /
COCC(=O)Nc1c(C(=O)Nc2ccc3c(c2)OCCO3)oc2ccccc12 | 3.3 | -87.5 | 102.2 | 195.4* | 2.36 | 176.1* | 176.4* | 139.8* | 104.0
N/C(=N\OC(=O)c1cccc(Br)c1)c1ccncc1 | 13.1 | -28.9 | 93.6 | 38.6 | / | 127.1 | / | / | /
Cc1[nH]c2ccccc2c1/C=N/NC(=O)CCC(=O)Nc1ccccc1 | -14.2 | -2.7 | 115.3 | 15.6 | 0.92 | 100.5 | / | / | /
CCOc1ccccc1NC(=O)N1CCCC1C(=O)Nc1ccc(-n2cnnn2)c(C)c1 (centres undefined) | 15.7 | -4.4 | 90.4 | 0.3 | 1.13 | 102.4 | / | / | /
CCS(=O)(=O)N1CCN(CC(=O)NC2CCCCC2)CC1 | -7.7 | -0.7 | 108.6 | 13.2 | 1.11 | 98.9 | / | / | /
O=C(c1ccncc1)c1ccc(NC(=O)c2cccs2)cc1 | 20.2 | 8.3 | 85.2 | 14.7 | 1.82 | 90.9 | / | / | /
SMILES | STAT3 blocker | STAT1 inh | STAT3 activator | APP 5'UTR act | NF-kB neuron act | STAT1 act | STAT1 act conf | NFkB act STAT1ct | STAT3 act STAT1c
O=C(Nc1ccc(SC(F)F)cc1)c1ccccc1F | 0.2 | -64.5 | 99.6 | 125.9 | 1.28 | 160.6* | 181.9* | 141.7* | 102.4
COc1ccc2oc(=N)c(C(=O)Nc3ccccc3)cc2c1 | -12.5 | -68.7 | 111.3 | 133.0 | 5.24* | 162.1* | 196.5* | 137.9* | 135.6*
O=c1cc(/C=C/c2ccccc2)oc2ccccc12 | -8.0 | -64.5 | 116.6 | 133.9 | 4.59* | 156.1* | 191.7* | 135.7* | 123.9*
O=C(/C(C=Nc1ccc(Br)cc1)=C(/O)c1ccco1)C(F)(F)F | 39.6 | -71.9 | 65.8 | 170.9* | 5.72* | 165.6* | 200.8* | 92.0 | 84.2
Cc1cc(NC(=O)C2CC2)ncc1NC(=O)c1ccccn1 | 7.4 | -24.4 | 98.2 | 36.9 | 1.95 | 121.2 | / | / | /
CC(=O)Nc1ccc(Nc2cc(-c3ccccc3)nc3ncnn23)cc1 | 18.2 | -5.0 | 86.4 | 17.7 | 0.87 | 102.8 | / | / | /
COc1ccc(N(CC(=O)NC(C)C)S(=O)(=O)c2ccc(NC(C)=O)cc2)cc1 | -5.3 | 2.0 | 103.0 | / | 0.85 | 98.2 | / | / | /
Cc1cc(C)n(-c2ccc(C(=O)Nc3nc4ccccc4s3)cc2)n1 | 6.3 | -80.5 | 99.9 | 108.8 | 3.88* | 173.6* | 224.7* | 141.2* | 105.1
Cc1c(N(C(=O)c2ccccn2)C2(C(=O)NC3CCCC3)CCCCC2)c(=O)n(-c2ccccc2)n1C | 1.3 | -1.2 | 106.8 | 0.4 | 1.34 | 99.2 | / | / | /
Cc1ccc(-c2nc3cc(N)ccc3o2)c(C)c1 | 40.1 | -59.5 | 67.9 | 41.7 | 4.92* | 154.1* | 232.8* | 111.9 | 95.9
COC(=O)C(O)(NC(=O)OCc1ccccc1)C(F)(F)F (centres undefined) | 10.6 | 12.0 | 96.4 | -13.3 | 1.19 | 89.8 | / | / | /
CCOc1ccc2nc(NC(=O)Nc3cccs3)sc2c1 | 12.4 | -92.3 | 89.2 | 215.8* | 9.52* | 183.9* | 252.9* | 149.2* | 120.6*
COc1ccc2c(C)cc(SCC(=O)Nc3cccnc3Cl)nc2c1 | -18.2 | 12.6 | 120.2 | 2.8 | 1.23 | 87.3 | / | / | /
COc1ccc(-c2cc(C(=O)O)c(C)o2)cc1OC | 40.4 | -56.2 | 69.7 | 98.7 | 2.42 | 152.0* | 217.6* | 79.4 | 111.7*
CCN(CC)c1ccc(CNCc2cccs2)cc1 | -5.8 | -9.0 | 105.8 | 15.9 | 1.05 | 105.8 | / | / | /
c1ccc(-n2cnc3cc(NCc4cccs4)ccc32)cc1 | 5.2 | -76.3 | 98.6 | 205.3* | 0.72 | 168.7* | 249.5* | 133.3* | 105.9
OCCNc1c2ccccc2nc2ccccc12 | -26.2 | -65.2 | 129.9 | 6.4 | 0.92 | 158.1* | 159.4* | 132.7 | 117.2*
